Measured values published in ChEMBL document CHEMBL3868612, “Discovery of a potent and selective ROMK inhibitor with improved pharmacokinetic properties based on an octahydropyrazino[2,1-c][1,4]oxazine scaffold” (Bioorg Med Chem Lett, 2016).

Legend:
[1] = Stability in rat microsomes assessed as compound remaining at 45 mins; type: ADME, Microsome; settings: read-out: Stability
[2] = target: T1, Inward rectifier potassium channel 13 (Homo sapiens, UniProt O60928); assay: Inhibition of Kir7.1 (unknown origin)
T1 sequence (O60928 whole entry): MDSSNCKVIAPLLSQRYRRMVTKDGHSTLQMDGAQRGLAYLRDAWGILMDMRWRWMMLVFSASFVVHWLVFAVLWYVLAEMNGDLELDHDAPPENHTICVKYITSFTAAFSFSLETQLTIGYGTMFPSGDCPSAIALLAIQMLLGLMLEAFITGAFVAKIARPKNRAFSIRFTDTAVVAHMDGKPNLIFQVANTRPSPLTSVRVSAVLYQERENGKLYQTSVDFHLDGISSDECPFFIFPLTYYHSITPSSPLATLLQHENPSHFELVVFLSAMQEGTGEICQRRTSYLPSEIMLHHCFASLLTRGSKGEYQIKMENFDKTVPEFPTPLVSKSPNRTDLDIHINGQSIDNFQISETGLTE

[3] = Stability in human microsomes assessed as compound remaining at 45 mins; type: ADME, Microsome; settings: read-out: Stability
[4] = Half life in Sprague-Dawley rat at 1 mg/kg, iv or 2 mg/kg, po; type: ADME, organism-based; settings: in vivo
Rattus norvegicus [5] = assay: Antihypertensive activity in […] rat model assessed as increase in diuresis at 30 mg/kg, po qd measured on day 1 post dose relative to control; type: functional
Method in brief: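 Spontaneously hypertensive rats dosed orally once daily for 3 days at 3, 10 and 30 mg/kg (reference diuretic at 25 mg/kg); 24 h urine output on day 1 expressed as fold increase over vehicle-treated rats; n = 5 per group.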

[6] = Unbound fraction in human plasma; type: ADME, cell-free
[7] = target: T2, Inward rectifier potassium channel 2 (Homo sapiens, UniProt P63252); assay: Inhibition of Kir2.1 (unknown origin)
T2 sequence (P63252 whole entry): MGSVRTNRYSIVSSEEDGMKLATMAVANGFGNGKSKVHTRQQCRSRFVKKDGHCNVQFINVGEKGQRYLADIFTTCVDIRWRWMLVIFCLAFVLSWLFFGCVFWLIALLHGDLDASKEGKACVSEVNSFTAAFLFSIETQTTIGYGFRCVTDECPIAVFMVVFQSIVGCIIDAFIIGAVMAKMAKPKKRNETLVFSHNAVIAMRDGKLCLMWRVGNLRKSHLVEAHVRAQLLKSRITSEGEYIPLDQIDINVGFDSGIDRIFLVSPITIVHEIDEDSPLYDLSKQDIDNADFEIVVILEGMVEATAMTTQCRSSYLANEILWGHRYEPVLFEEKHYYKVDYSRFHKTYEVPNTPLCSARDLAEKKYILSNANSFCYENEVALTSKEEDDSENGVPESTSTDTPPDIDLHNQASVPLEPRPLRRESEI

[8] = Stability in dog microsomes assessed as compound remaining at 45 mins; type: ADME, Canis lupus familiaris, Microsome; settings: read-out: Stability
Rattus norvegicus [9] = assay: Antihypertensive activity in […] rat model assessed as change in systolic blood pressure at 30 mg/kg, po administered qd measured on day 3; type: functional
Method in brief: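 Spontaneously hypertensive rats were dosed orally once daily for 3 days. Systolic blood pressure change was read on day 3 relative to vehicle, with n = 5 per group.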

## Cc1c([C@@H]2CN3CCN(C(=O)Cc4ccc(-n5cnnn5)cn4)C[C@H]3CO2)ccc(F)c1C#N
[1]
  remaining at 0.75 h: 85%
[2]
  IC50: > 100 µM
[3]
  remaining at 0.75 h: 89%
[4]
  half-life: 1.5 h
Rattus norvegicus [5]
  fold change (FC): 1.8
[6]
  fraction unbound: 0.58
[7]
  IC50: > 100 µM
[8]
  remaining at 0.75 h: 82%
Rattus norvegicus [9]
  Activity: -16 mmHg
